E coli WT exp = blocks growth of wild type E. coli BW25113; OD600 absorbance; growth inhibition, % at 100 µM; 0.15% of 98,000 active; AID 710;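 active = growth inhibition above about 50% at one test dose, limit read from the data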;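 also: growth measured after 20 h incubation at 37 °C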
Ecoli tolC = growth inhibitors of E. coli BW25113 tolC mutant | OD615 | growth inhibition, % at 10 µM (by protocol) | 2.2% of 65,000 active | AID 573;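 active = growth inhibition at or above a cutoff equal to the mean over every tested compound plus 3 SD, cut at about 60% in these data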;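 also: growth measured after 20 h incubation at 37 °C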
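Assay system: tolC-deleted E. coli BW25113. Medium: kanamycin-containing LB broth (50 µg/mL). Dosing: 10 µM final, single dose. Timing: bacterial growth with compound for 20 h at 37 °C. Detection: A615 absorbance measurement. Read-out basis: growth inhibition in percent.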
PLAP act = activates human placental alkaline phosphatase; P05187; purified PLAP enzyme, luminescent substrate read-out; active compounds read high; activation fold at 20 µM; 1.2% of 96,000 active; AID 696; in the data active = activation fold above about 2
Target sequence (P05187 whole entry, looked up): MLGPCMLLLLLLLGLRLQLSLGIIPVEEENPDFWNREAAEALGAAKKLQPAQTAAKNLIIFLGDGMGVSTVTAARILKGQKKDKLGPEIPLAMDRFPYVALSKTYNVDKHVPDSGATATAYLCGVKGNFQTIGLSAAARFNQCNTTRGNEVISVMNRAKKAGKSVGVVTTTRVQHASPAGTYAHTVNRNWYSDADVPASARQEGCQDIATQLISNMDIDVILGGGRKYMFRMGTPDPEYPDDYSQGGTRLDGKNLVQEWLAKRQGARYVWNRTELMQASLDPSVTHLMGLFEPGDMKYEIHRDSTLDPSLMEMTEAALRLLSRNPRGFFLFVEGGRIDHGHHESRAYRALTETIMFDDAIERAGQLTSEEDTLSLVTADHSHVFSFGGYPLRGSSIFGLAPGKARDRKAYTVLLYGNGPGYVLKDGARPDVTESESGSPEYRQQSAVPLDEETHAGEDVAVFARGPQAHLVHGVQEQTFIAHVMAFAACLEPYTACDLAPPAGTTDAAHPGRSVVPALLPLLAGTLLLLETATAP
AP ELISA ortho = alternative pathway complement inhibition, orthogonal assay. Human serum alternative complement pathway, LPS-coated ELISA, C3 deposition; tested in compound mixtures. inhibition, % at 5 µM. 0.08% of 62,000 active;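 active = inhibition above 30% in each of the two pooled mixtures holding the compound, so the lower value exceeds 30%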
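Test system: human serum alternative complement pathway, C3 deposition on LPS-coated wells; also added: Plate-bound LPS; doses: 5 µM per compound in ten-compound mixtures; schedule: 1 h at 37 °C; detection: Anti-C3 ELISA, OD 450 nm; evaluation: percent inhibition of C3 deposition onto LPS; repeats: two pool placements per compound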
HePTP inh = human HePTP phosphatase inhibition | 0.64% of 110,000 active | recombinant HePTP phosphatase activity, OD absorbance | P35236 | AID 521 | inhibition, % at 20 µM; in the data active = inhibition above about 50%
Large screens that a line does not name were inactive. A selection: hits, their analogues and other compounds. The true share with any hit is near 2.3%.

O=C(Nc1cccc2ccccc12)c1cc(-c2ccco2)nc2ccccc12	HePTP inh 102.0 (no result: E coli WT exp, Ecoli tolC, PLAP act, AP ELISA ortho)
CC(C)C(=O)NC(=S)N1CCOCC1	none (no result: E coli WT exp, Ecoli tolC, PLAP act, AP ELISA ortho)
COc1cc(-c2nnc(SC(C)C(=O)Nc3c(C)n(C)n(-c4ccccc4)c3=O)o2)cc(OC)c1OC (centres undefined)	PLAP act 2 (no result: Ecoli tolC, AP ELISA ortho, HePTP inh)
Cc1ccc(N2CCN(C(=O)c3ccccc3)CC2)c(C)c1	none
COc1ccc(CCNC(=O)c2cc(-c3ccc(C)c(C)c3O)n[nH]2)cc1OC	PLAP act 2.1 (no result: Ecoli tolC, AP ELISA ortho, HePTP inh)
N#Cc1c(NC(NC(=O)c2ccco2)C(=O)c2ccccc2)sc2c1CCCC2 (centres undefined)	Ecoli tolC 65.5
O=c1[nH]c2ccc(Br)cc2c(-c2ccc(Cl)cc2)c1N1CCOCC1	none (no result: E coli WT exp, Ecoli tolC, PLAP act, AP ELISA ortho)
CCOc1cccc(-c2nn3c(-c4cc(C)[nH]n4)nnc3s2)c1	PLAP act 2.4
O=C(c1ccco1)c1cn[nH]c1-c1ccc(Cl)cc1O	PLAP act 2.9
COc1ccc(C(=O)N=Nc2c(O)n(CN(C)C)c3ccc(Br)cc23)cc1	HePTP inh 86.8 (no result: E coli WT exp, Ecoli tolC, PLAP act, AP ELISA ortho)
O=C(O)c1ccc([N+](=O)[O-])c2c1NC(c1ccccc1)C1CC=CC21 (centres undefined)	HePTP inh 88 (no result: E coli WT exp, Ecoli tolC, PLAP act, AP ELISA ortho)
CCSc1nc2sc3c(c2c(=O)n1Cc1ccccc1)CCc1ccccc1-3	none (no result: E coli WT exp, Ecoli tolC, PLAP act, AP ELISA ortho)
CCOC(=O)N1CCN(C(=O)COc2ccc(S(=O)(=O)Nc3ccc(OCC)cc3)cc2)CC1	Ecoli tolC 68
O=C1/C(=C/c2ccc(-c3ccccc3[N+](=O)[O-])o2)SC(=S)N1Cc1ccccc1	none (no result: E coli WT exp, Ecoli tolC, PLAP act, AP ELISA ortho)
CCOC(=O)C1=C(CSc2n[nH]c(N)n2)NC(=O)NC1C (centres undefined)	PLAP act 2.4
CCOC(=O)c1cc(CC)sc1NC(=O)Cc1ccsc1	Ecoli tolC 73
COC(=O)c1cn[nH]c1NC(=S)Nc1ccc(Cl)c(Cl)c1	PLAP act 2.5 (no result: Ecoli tolC, AP ELISA ortho, HePTP inh)
CCOc1ccccc1C=Nc1ccccc1-c1ccccc1N=Cc1ccccc1OCC	none (no result: E coli WT exp, Ecoli tolC, PLAP act, AP ELISA ortho)
COc1cc(OC)c(OC)cc1/C=N/NC(=O)c1cc(-c2ccc(Cl)cc2)n[nH]1	none (no result: E coli WT exp, Ecoli tolC, PLAP act, AP ELISA ortho)
NC(=O)c1ccccc1NC(=O)c1cc([N+](=O)[O-])ccc1Cl	none (no result: E coli WT exp, Ecoli tolC, PLAP act, AP ELISA ortho)
CC(=O)N1CCc2ccccc2C1CN1C(=O)c2ccccc2C1=O (centres undefined)	none (no result: E coli WT exp, Ecoli tolC, PLAP act, AP ELISA ortho)
COc1ccc(NC(=O)c2ccc(Oc3ccc(C(=O)Nc4ccc(OC)cc4)cc3)cc2)cc1	none (no result: E coli WT exp, Ecoli tolC, PLAP act, AP ELISA ortho)
CC1(C)Nc2ccccc2-c2c1ssc2=NC1CCCCC1	none (no result: E coli WT exp, Ecoli tolC, PLAP act, AP ELISA ortho)
COc1ccc(CCNC(=O)c2cc(-c3cc(C)ccc3O)n[nH]2)cc1OC	PLAP act 2.9 (no result: Ecoli tolC, AP ELISA ortho, HePTP inh)
O=C(N/N=C/c1cc2c(cc1Br)OCO2)c1cccc2ccccc12	none (no result: E coli WT exp, Ecoli tolC, PLAP act, AP ELISA ortho)
Cc1noc(NS(=O)(=O)c2ccc(NC(=O)Nc3ccc(Cl)c(Cl)c3)cc2)c1C	Ecoli tolC 100.0
CCOc1ccc(N(CC(=O)Nc2cccc3ccccc23)S(C)(=O)=O)cc1	none (no result: E coli WT exp, Ecoli tolC, PLAP act, AP ELISA ortho)
Cc1ccc(SCCNS(=O)(=O)c2ccc3c(c2)OCCO3)cc1	Ecoli tolC 74 (no result: PLAP act)
COC(=O)c1c(C)oc2ccc(OC(=O)c3cccs3)cc12	Ecoli tolC 84
CCOC(=O)C1CCN(Cc2ccc(O)c3ncccc23)CC1	none
CNc1nc(-c2ccccn2)nnc1-c1ccccc1	none (no result: Ecoli tolC, AP ELISA ortho, HePTP inh)
O=C(NCc1ccco1)c1cc(-c2ccco2)nc2ccccc12	HePTP inh 103.3 (no result: E coli WT exp, Ecoli tolC, PLAP act, AP ELISA ortho)
O=C(NNC(=O)C1CCCCC1)c1cnccn1	PLAP act 2 (no result: Ecoli tolC, AP ELISA ortho, HePTP inh)
C=CCn1c(C)cc(C(=O)CSc2n[nH]c(N)n2)c1C	PLAP act 2.7 (no result: Ecoli tolC, AP ELISA ortho, HePTP inh)
CCOc1ccc(NS(=O)(=O)c2ccc(OCC(=O)N3CCCC3)cc2)cc1	none
Cc1cccc(C(=O)Nc2sc(C)c(-c3ccccc3)c2C#N)c1	none (no result: Ecoli tolC, AP ELISA ortho, HePTP inh)
Cn1c(Oc2ccccc2NCc2cc(Br)ccc2O)cc(=O)n(C)c1=O	Ecoli tolC 64.7
CCOC(=O)Cc1csc(NC(=O)c2ccc(S(=O)(=O)N3CCCCC3)cc2)n1	Ecoli tolC 62
Cc1c(Cl)ccc2c1NC(C(=O)O)C1CC=CC21 (centres undefined)	HePTP inh 103 (no result: E coli WT exp, Ecoli tolC, PLAP act, AP ELISA ortho)
OC(COc1ccc(Cl)c2ccccc12)CN1CCN(c2ccccn2)CC1 (centres undefined)	Ecoli tolC 100
O=C(Cc1ccccc1F)Nc1nc(-c2cccs2)cs1	Ecoli tolC 91.2
Cc1ccc(OCC(=O)NNC(=O)C2CCN(c3nccc(C)n3)CC2)cc1	PLAP act 2.5 (no result: Ecoli tolC, AP ELISA ortho, HePTP inh)
O=C(O)C1Nc2c(C(=O)N3CCCC3)cccc2C2C=CCC12 (centres undefined)	HePTP inh 94 (no result: E coli WT exp, Ecoli tolC, PLAP act, AP ELISA ortho)
CC(C)Cc1cc(C(=O)Nc2sc3c(c2C#N)CCCC3)no1	Ecoli tolC 79.2
Cc1cc(C)n(-c2nc3ccccc3nc2N2CCCCCC2)n1	Ecoli tolC 74.0
CCOc1ccccc1C(=O)NCCc1nc2ccccc2[nH]1	none (no result: E coli WT exp, Ecoli tolC, PLAP act, AP ELISA ortho)
O=C(O)c1cccc2c1NC(c1cccc(Cl)c1Cl)C1CC=CC21 (centres undefined)	HePTP inh 88 (no result: E coli WT exp, Ecoli tolC, PLAP act, AP ELISA ortho)
CCc1nc(SCC(=O)NNC(=O)C(C)C)c2ccccc2n1	PLAP act 2 (no result: Ecoli tolC, AP ELISA ortho, HePTP inh)
O=C(O)C1Nc2c(C(=O)N3CCOCC3)cccc2C2C=CCC12 (centres undefined)	none
CCCc1cc(C(=O)N2CCN(c3ccccc3C)CC2)cs1	Ecoli tolC 100
COc1cccc(C(=O)NC2CCN(C(=O)N3CCCCC3)CC2)c1	none
Cc1cc(C)n(-c2nc3ccccc3nc2N2CCCC2)n1	none (no result: Ecoli tolC, AP ELISA ortho, HePTP inh)
CCOC(=O)c1c(NC(=O)c2ccc([N+](=O)[O-])cc2)sc(C(=O)N2CCCCCC2)c1C	none (no result: E coli WT exp, Ecoli tolC, PLAP act, AP ELISA ortho)
O=C(NCc1ccco1)c1ccccc1NS(=O)(=O)c1ccc(Cl)s1	PLAP act 2.1 (no result: Ecoli tolC, AP ELISA ortho, HePTP inh)
CCCC(=O)NC(Oc1ccc(/C=C2\SC(=S)N(CCCOC)C2=O)cc1)C(Cl)(Cl)Cl (centres undefined)	none (no result: E coli WT exp, Ecoli tolC, PLAP act, AP ELISA ortho)
Cc1ccc(OCC(=O)N2CCC(C(N)=O)CC2)cc1	none (no result: E coli WT exp, Ecoli tolC, PLAP act, AP ELISA ortho)
COc1ccc(Cn2nnnc2C(CC(C)C)N2CCN(c3ccccc3)CC2)cc1 (centres undefined)	none
CCc1c(-c2ccc(Cl)s2)nc2ccc(Br)cc2c1C(=O)O	none (no result: E coli WT exp, Ecoli tolC, PLAP act, AP ELISA ortho)
Cc1ccnc(N2CCC(C(=O)Nc3cccc(C(F)(F)F)c3)CC2)n1	Ecoli tolC 65
c1ccc(OCc2nnc3sc(-c4cccs4)nn23)cc1	none
Cc1cc(Cl)c(S(=O)(=O)N2CCSCC2)cc1OCC(=O)NC1CCCCC1	none (no result: Ecoli tolC, AP ELISA ortho, HePTP inh)
N#Cc1c(/N=C/c2cc(Br)ccc2O)sc2c1CCN(Cc1ccccc1)C2	none (no result: E coli WT exp, Ecoli tolC, PLAP act, AP ELISA ortho)
